From PubChem
Compounds with a hit are over-represented: about 4.3% of the library has one in this group of screens.
WT yeast gro inh – growth inhibition of WT strain, primary screen, mitochondrial fusion inhibitor project, WT and mutant strains, chemical genetic; mitochondrial fusion phenotypic screen; inhibition, % at 10 µM; 190,000 compounds, 2.1% hits; AID 1362, 2008; in the data active = inhibition above about 58%; tested in S. cerevisiae
Yeast life ext – compounds extending yeast replicative lifespan, primary screen, S. cerevisiae, OD615; inhibition of the nicotinamide effect, % at 10 µM; 130,000 compounds, 0.68% hits; S. cerevisiae growth with nicotinamide; deaD strain in restrictive glucose medium;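 active = inhibition above a set limit, placed 3 SD over the median of all compounds, cut at about 26% in these data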;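 note: 0% = nicotinamide-treated wells and 100% = cells grown without nicotinamide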
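Test system: DeaD-strain S. cerevisiae / Buffer or medium: restrictive glucose medium / Also added: nicotinamide 1.5 mM / Doses: one concentration, 10 µM, DMSO 0.25% / Schedule: 48 h at 30 °C / Signal: OD615 measurement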
RAM network inh – inhibitors of the yeast RAM network, primary screen, dse1pr::URA3 reporter, 5-FOA selection | S. cerevisiae dse1pr::URA3 reporter, 5-FOA growth OD615, 2 d; analog-sensitive cbk1-as2 kinase mutant strain | inhibition, % at 50 µM | 190,000 compounds, 1.8% hits;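 active = inhibition above a set limit, 3 SD over mean compound inhibition, cut at about 8.4% in these data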;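 note: 0% = DMSO-only wells with no growth and 100% = 10 µM 1-NA-PP1 full growth; inhibition rescues growth on 5-FOA so higher OD means more RAM inhibition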
BB579 growth dn – growth inhibitors of yeast BB579 in restrictive medium, primary screen, yeast lifespan-shortening project, S. cerevisiae. OD615, 48 h. inhibition, % at 10 µM. 140,000 compounds, 0.51% hits. AID 804, 2007;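 active = inhibition above a set limit, 3 SD over the mean compound inhibition, cut at about 44% in these data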
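Detection: OD615 turbidity measurement; Material: Saccharomyces cerevisiae DeaD strain BB579, replicative lifespan model yeast; Timing: 48 h exposure, 30 °C; Doses: single 10 µM dose; Medium: CSMM-D restrictive synthetic medium containing dextrose (glucose); Controls: amphotericin B at 10 µg/mL as positive control.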
Numbers without * were called inactive; / = no result given.

SMILES | WT yeast gro inh | Yeast life ext | RAM network inh | BB579 growth dn
Nc1nc(-c2cccnc2)nn1C(=O)c1ccc(F)cc1 | 6.4 | / | -0.7 | /
COc1ccc(CCNC(=O)C2CCN(c3nccc(C)n3)CC2)cc1 | -1.2 | / | 1.4 | /
COc1ccc(OC)c(NC(=O)CNC(=O)c2cccs2)c1 | -9.6 | -6.4 | 0.6 | -15.1
Cc1cc(C)nc(SCC(=O)N/N=C/c2cccs2)n1 | -1.9 | 6.8 | 2.0 | 8.9
Cc1ccc(C(=O)NNC(=S)NC(=O)c2ccc(Cl)cc2Cl)cc1 | 46.2 | 31.3* | 3.5 | -17.8
Cn1c(-c2ccc(C(C)(C)C)cc2)n[nH]c1=S | 6.3 | -10.7 | 0.1 | -41.3
CCN(CC(=O)Nc1cc(Cl)ccc1C)C(=O)C1CCCCC1 | -4.1 | / | 2.2 | /
C=CCn1nc(-c2ccccc2)c(N2CCCCC2)cc1=O | 0.0 | / | 0.5 | /
CC(=O)c1cc(CN2CCN(CC=C(C)C)C(CCO)C2)cs1 (centres undefined) | 13.7 | / | 0.8 | /
CCCCN1C(=O)c2ccc(C(=O)NCCN3C(=O)S/C(=C\c4cccnc4)C3=O)cc2C1=O | -10.1 | -5.3 | 1.2 | -10.5
COc1ccc(-c2nnn(CC(=O)N(Cc3ccco3)C(C(=O)NCC3CCCO3)c3ccco3)n2)cc1 (centres undefined) | -2.9 | -3.3 | -1.3 | -20.0
Brc1ccc(/C=N/Nc2ccc3ccccc3n2)cc1 | 60.0* | -21.5 | -0.8 | -84.8
O=C(NN1C(=O)/C(=C\c2cccnc2)SC1=S)c1ccco1 | -2.3 | / | 2.0 | /
Cc1noc(/C=C/N(C)C)c1S(=O)(=O)N1CCN(c2ccccc2)CC1 | 11.7 | 8.8 | 1.7 | -3.2
Cc1ccc(C(=O)NC(=S)NCc2ccco2)cc1 | 9.2 | / | -1.6 | /
O=C(CN1C(=O)CCC1=O)NNc1ccc2ccccc2c1 | 70.6* | / | -1.3 | /
CC(C)CNC(=O)CN(C1CCCCC1)S(C)(=O)=O | 12.7 | -0.7 | 0.5 | 43.6*
COc1ccccc1-n1c(SCC(=O)NC2CCS(=O)(=O)C2)nc2cc([N+](=O)[O-])ccc21 (centres undefined) | 3.9 | 1.0 | 0.9 | -47.6
Cc1nn(C)c(C(=O)N/N=C/c2ccc(C(F)(F)F)cc2)c1[N+](=O)[O-] | -0.1 | 1.3 | 0.1 | 10.0
CCOC(=O)c1ccc(Oc2c(C)oc3cc(OS(C)(=O)=O)ccc3c2=O)cc1 | -11.7 | 1.3 | 3.0 | -17.9
CCCCCn1c(CN2CCN(c3cc(Cl)ccc3C)CC2)nc2c1c(=O)[nH]c(=O)n2C | 65.5* | -5.0 | 0.9 | 3.8
COc1cc(OC)cc(C(=O)NC(=S)NCc2ccco2)c1 | 7.4 | -6.8 | 9.5* | -52.2
O=C(NNC1=NCCC1)c1cccc(Br)c1 | / | -3.3 | 0.4 | -20.8
CC(=O)Oc1ccc2ccccc2c1C(NC(=O)Cc1ccccc1)c1ccccc1 (centres undefined) | -11.8 | 4.0 | 9.6* | -77.6
Fc1ccc(N2CCN(C3=Nc4cccc5cccc3c45)CC2)cc1 | 59.0* | / | 0.1 | /
SMILES | WT yeast gro inh | Yeast life ext | RAM network inh | BB579 growth dn
COCCNC(=O)c1cnn2c(C(F)(F)F)cc(-c3ccc(C)cc3)nc12 | -50.7 | / | 0.5 | /
CCCn1nc(C(=O)Nc2cccc(C(=O)OC)c2)c2ccccc2c1=O | 14.4 | -18.6 | 8.9* | -28.1
COc1cc(/C=c2\s/c(=C\C(=O)C(C)(C)C)[nH]c2=O)cc(OC)c1OC | 28.1 | / | 8.8* | /
CCOc1[nH]n(-c2ccccc2)c(=O)c1C=Nc1ccc(OC)cc1 | 3.5 | / | 9.0* | /
COc1ccc(/C=C2\SC(N3CCc4ccccc4C3)=NC2=O)cc1 | 62.3* | 2.7 | 8.0 | -26.6
Cc1ccccc1NC(=O)COC(=O)Cc1ccsc1 | / | / | -0.4 | /
O=C(Nc1ccc(-c2nc3ccccc3[nH]2)cc1)c1ccccc1NS(=O)(=O)c1ccc(F)cc1 | -9.4 | 4.2 | 6.3 | -50.5
O=S(CC1CC1(Cl)Cl)CC1CC1(Cl)Cl (centres undefined) | 5.0 | 2.2 | 0.5 | -8.5
S=C(NCCc1ccc(Cl)cc1)NC1CCCC1 | 64.9* | / | 2.2 | /
c1csc(-c2nc3c4ccccc4c4ccccc4c3[nH]2)c1 | 79.6* | / | 2.6 | -66.0
CCn1c(=S)sc2c(=O)n(-c3ccccc3)c(SC)nc21 | 23.4 | 5.8 | 3.4 | -36.5
C[C@H]1O[C@H](O[C@H]2[C@H](O)[C@@H](O)[C@@H](O[C@H]3[C@H](O)[C@@H](O)C(O)O[C@@H]3CO)O[C@@H]2CO)[C@H](O)[C@@H](O)[C@@H]1N[C@H]1C=C(CO)[C@@H](O)[C@H](O)[C@H]1O (some centres undefined) | 2.2 | / | / | /
COc1ccc(CNC(=S)Nc2cc(C)ccc2C)cc1 | 46.5 | -14.7 | 1.8 | -42.0
COc1cc2c(cc1NS(=O)(=O)N1CCCCC1)oc1ccccc12 | 80.1* | -8.0 | 3.6 | -41.2
O=C1NC(c2ccccn2)Nc2sc3c(c21)CCC3 (centres undefined) | -5.8 | -7.9 | -0.3 | 74.8*
N#Cc1c(N)nc2c3c(sc(=N)c2c1N)NC(=O)CC3c1c(F)cccc1Cl (centres undefined) | 20.5 | -13.1 | 8.8* | -20.9
CCN1CCN(c2ccc(NC(=O)c3ccc4c(c3)OCO4)cc2)CC1 | 64.0* | -6.1 | -0.4 | -16.9
Cc1ccc(S(=O)(=O)Nc2ccccc2C(=O)Nc2nc(-c3ccc(F)cc3)cs2)cc1 | 73.9* | -0.2 | 8.2 | -30.0
Fc1ccc(-n2nnc(-c3cccnc3)n2)cc1 | -0.2 | / | 0.7 | /
CC1CN(C(=O)c2ccc(COc3ccccc3Br)o2)CC(C)O1 (centres undefined) | 11.5 | / | -0.7 | /
Nc1ccccc1-c1nnc(-c2ccccc2N)n1N | -24.1 | / | 0.8 | /
CN(C)C(=O)CSc1nc(SCC(=O)N(C)C)n(-c2ccccc2)n1 | 17.1 | -19.9 | 0.3 | -35.8
COc1cccc(OCCNC(=O)c2ccccc2Sc2ccccc2C#N)c1 | -18.8 | -0.8 | 4.1 | -4.1
Fc1ccc(CNC(=S)NC2CCCCCC2)cc1 | 70.8* | / | 0.5 | /
COc1ccc2c3c(cccc13)C(=O)N(O)C2=O | 23.2 | 58.1* | 1.7 | -26.0
SMILES | WT yeast gro inh | Yeast life ext | RAM network inh | BB579 growth dn
CCCCc1ccc(NC(=S)Nc2cccnc2)cc1 | 6.2 | -8.7 | 1.0 | -17.3
Cc1ccccc1Nc1nnc(SCC(=O)Nc2ccccc2[N+](=O)[O-])s1 | 17.6 | -3.0 | 8.7* | -39.0
COc1ccc(Nc2nc(-c3ccc(OC)cc3)cs2)cc1 | -2.6 | / | 2.0 | /
Cc1cc(Nc2ccc(Cl)cc2)nc(NCc2ccccc2)n1 | 96.8 | -9.6 | 8.4* | -28.1
CCOc1ccc(C(=O)N/N=C(\c2ccccc2)c2ccccn2)cc1 | 68.9* | -12.6 | 7.4 | -4.5
CCOC1(OCC)C(c2ccc(N)cc2)C(C#N)(C#N)C1(OCC)OCC (centres undefined) | 4.9 | -3.6 | -0.4 | -1.3
CNC(=S)N/N=C(\C)c1ccc(C(C)(C)C)cc1 | 75.2* | -3.7 | 0.5 | -18.0
CSc1nc2ccc(NC(=O)c3cc4ccccc4o3)cc2s1 | -3.9 | -4.3 | 4.6 | -33.0
COc1ccc(C(C)=O)cc1COc1ccc([N+](=O)[O-])c(C)c1 | -8.2 | / | 8.6* | /
CCCCCCCC[n+]1cccc2c3ccccc3ccc21 | 80.2* | / | 0.6 | /
Cc1ccc(S(=O)(=O)c2nc(C)oc2NCc2ccccc2)cc1 | -6.4 | -7.8 | -0.5 | 13.2
CC(C)=C1C2CCC1C1C(=O)N(c3nccs3)C(=O)C21 (centres undefined) | 4.3 | 14.8 | 2.0 | -30.9
c1ccc2nc3c(nc2c1)[nH]c1ccccc13 | 7.4 | / | 4.3 | 76.9*
O=S(=O)(c1ccc(Cl)cc1)N1CCCC(C(F)(F)F)C1 (centres undefined) | 12.4 | / | 5.6 | /
Cc1onc(-c2ccccc2Cl)c1C(=O)Nc1nnc(-c2ccc(Br)cc2)s1 | 68.4* | -6.0 | 3.9 | -23.7
